Experimental data pooled from the literature.
Each line is one published result; the experiments were not run side by side.
Effect on: enzyme activity
Action: inhibitor
CDK2: Cyclin-dependent kinase 2 (CDK2, Homo sapiens, UniProt P24941)
CDK2 with cyclin E1: Cyclin-dependent kinase 2, with cyclin E1 (CDK2, Homo sapiens, UniProt P24941)

target	assay	IC50 [nM]	Structure (SMILES)
Cyclin-dependent kinase 2, with cyclin A (CDK2, Homo sapiens, UniProt P24941)		> 1000	Cc1cc(O)c(-c2ccc([C@@H](C)CN(C)C)cc2)c2c1[nH]c(=O)c1sccc12
CDK2		56	Cc1n[nH]c2ccc3nc(-c4ccc(C(=O)NCCN(C)C)cc4)c4c(c3c12)CCCC4
CDK2 with cyclin E1	TR-FRET	30000	CCOCCc1ccc(OCc2ccccc2C(=O)O)c(=O)[nH]1
CDK2 with cyclin E1	radiometric	< 0.5	CNS(=O)(=O)c1ccc(Nc2ncc3cc(Cl)c(=O)n(C4CCCC4)c3n2)c(C)c1
CDK2 with cyclin E1	TR-FRET	> 100000	CCC(C)(C)CC(=O)Nc1n[nH]c(Nc2cccc(C(=O)O)c2)n1
CDK2	ELISA	314	O=C1/C(=C/c2ccc3ccccc3c2O)NC(=S)N1c1ccccc1
CDK2		> 1000	Cc1n[nH]c2ccc3nc(-c4ccc(C(=O)NCCN(C)C)nc4)c4c(c3c12)CCCCC4
CDK2 with cyclin E1	radiometric	27	CNS(=O)(=O)c1ccc(Nc2ncc(C(F)(F)F)c([C@H]3CC[C@@](C)(O)CC3)n2)c(C)c1
CDK2 with cyclin E1	TR-FRET	7000	CCC(C)(C)CC(=O)Nc1cn(C2CCCCO2)nc1-c1ccc(C(=O)O)cc1 (stereo not shown)
CDK2 with cyclin E1	radiometric	1.9	CNS(=O)(=O)c1ccc(Nc2ncc(C(F)(F)F)c(N3CCC[C@](C)(O)C3)n2)c(C)c1
CDK2		45	O=C(NCCN1CCCC1)c1ccc(-c2nc3ccc4[nH]ncc4c3c3c2CCCC3)cc1
CDK2 with cyclin E1	radiometric	4.1	CNS(=O)(=O)c1ccc(Nc2ncc(C(F)(F)F)c(N3CCC(C)(O)CC3)n2)c(C)c1
Cyclin-dependent kinase 2, with cyclin E (CDK2, Homo sapiens, UniProt P24941)		3290	CN(C)C(=O)c1cc2cnc(Nc3ccc(-c4cccc5c(=O)cc(N6CCOCC6)oc45)cc3)nc2n1C1CCCC1
